pIC50: −log10 of the molar value. The source made the active and inactive calls. No cut-off for these calls is given here.

These results are taken from ChEMBL document CHEMBL2385063, “Identification of 2-(2-(1-naphthoyl)-8-fluoro-3,4-dihydro-1H-pyrido[4,3-b]indol-5(2H)-yl)acetic acid (setipiprant/ACT-129968), a potent, selective, and orally bioavailable chemoattractant receptor-homologous molecule expressed on Th2 cells (CRTH2) antagonist” (J Med Chem, 2013).

In test [1] the target is T1, Prostaglandin E2 receptor EP1 subtype (Homo sapiens, UniProt P34995).
T1 sequence (P34995 whole entry): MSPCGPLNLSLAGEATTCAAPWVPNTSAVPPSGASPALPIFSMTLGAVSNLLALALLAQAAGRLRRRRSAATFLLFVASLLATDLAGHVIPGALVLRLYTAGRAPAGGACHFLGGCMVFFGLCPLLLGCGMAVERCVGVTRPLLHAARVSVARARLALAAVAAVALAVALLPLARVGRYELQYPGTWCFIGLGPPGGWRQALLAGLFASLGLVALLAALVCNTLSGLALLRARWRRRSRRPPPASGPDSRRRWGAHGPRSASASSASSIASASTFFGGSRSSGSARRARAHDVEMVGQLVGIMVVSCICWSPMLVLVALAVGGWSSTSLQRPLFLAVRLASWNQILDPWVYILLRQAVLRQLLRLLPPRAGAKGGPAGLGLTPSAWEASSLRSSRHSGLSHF
Nature of the test: Antagonist activity at human prostanoid EP1 receptor expressed in CHOK1 cells assessed as inhibition of PGE2-induced calcium flux after 60 mins by FLIPR assay. It is filed as functional, cell-based, CHO-K1.

For the next test, the target named is T2, Thromboxane A2 receptor (Homo sapiens, UniProt P21731).
T2 sequence (P21731 whole entry): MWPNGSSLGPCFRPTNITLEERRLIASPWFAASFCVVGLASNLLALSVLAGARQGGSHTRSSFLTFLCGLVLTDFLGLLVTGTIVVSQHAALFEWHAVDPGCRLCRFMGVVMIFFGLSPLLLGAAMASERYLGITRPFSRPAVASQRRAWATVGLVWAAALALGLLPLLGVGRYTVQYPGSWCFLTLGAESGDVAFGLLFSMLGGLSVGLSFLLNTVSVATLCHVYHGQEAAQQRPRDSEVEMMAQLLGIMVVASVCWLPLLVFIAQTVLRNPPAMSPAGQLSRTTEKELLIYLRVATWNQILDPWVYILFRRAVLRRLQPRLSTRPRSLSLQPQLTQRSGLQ
Briefly: Antagonist activity at human prostanoid TP2 receptor expressed in HEK293 cells assessed as inhibition of calcium flux after 30 to 40 mins by FLIPR assay. The format is functional, cell-based.

The target of test [2] is T3, Prostaglandin E2 receptor EP3 subtype (Homo sapiens, UniProt P43115).
T3 sequence (P43115 whole entry): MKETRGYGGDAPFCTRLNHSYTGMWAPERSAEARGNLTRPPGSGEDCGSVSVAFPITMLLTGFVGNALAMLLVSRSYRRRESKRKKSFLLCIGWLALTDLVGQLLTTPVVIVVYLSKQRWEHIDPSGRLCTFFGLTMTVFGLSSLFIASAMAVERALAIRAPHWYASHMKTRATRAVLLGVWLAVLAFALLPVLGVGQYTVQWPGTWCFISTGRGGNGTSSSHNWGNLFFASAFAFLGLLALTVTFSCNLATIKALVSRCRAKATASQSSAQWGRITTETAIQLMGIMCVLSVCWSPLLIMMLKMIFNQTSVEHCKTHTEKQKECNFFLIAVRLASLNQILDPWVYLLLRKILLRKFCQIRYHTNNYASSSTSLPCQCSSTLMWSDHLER
Briefly: Antagonist activity at human prostanoid EP3 receptor expressed in HEK293 cells assessed as inhibition of PGE2-induced calcium flux after 60 mins by FLIPR assay. The format is functional, cell-based. In general terms: Calcium flux is commonly read through the fluorescence of an indicator in the cells.

Test [3] addresses T4, Prostaglandin G/H synthase 1 (Ovis aries, UniProt P05979).
T4 sequence (P05979 whole entry): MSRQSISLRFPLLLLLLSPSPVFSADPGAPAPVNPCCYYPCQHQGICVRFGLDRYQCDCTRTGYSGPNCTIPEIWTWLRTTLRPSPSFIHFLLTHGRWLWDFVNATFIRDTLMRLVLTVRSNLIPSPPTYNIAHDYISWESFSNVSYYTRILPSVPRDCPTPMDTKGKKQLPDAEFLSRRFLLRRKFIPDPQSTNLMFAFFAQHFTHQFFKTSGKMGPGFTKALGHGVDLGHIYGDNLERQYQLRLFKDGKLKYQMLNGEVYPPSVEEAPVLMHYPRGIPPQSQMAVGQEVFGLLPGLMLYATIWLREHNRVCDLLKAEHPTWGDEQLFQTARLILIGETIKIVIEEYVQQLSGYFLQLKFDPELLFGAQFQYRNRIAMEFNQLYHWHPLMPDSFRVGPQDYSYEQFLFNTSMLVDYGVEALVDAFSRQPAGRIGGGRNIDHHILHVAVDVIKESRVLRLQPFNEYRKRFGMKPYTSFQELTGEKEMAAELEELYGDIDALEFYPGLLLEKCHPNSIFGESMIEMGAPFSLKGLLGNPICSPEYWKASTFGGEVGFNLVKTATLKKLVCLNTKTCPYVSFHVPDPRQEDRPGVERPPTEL
Briefly: Antagonist activity at ovine COX-1.

For test [4], the target named is T5, Prostaglandin D2 receptor 2 (Mus musculus) (UniProt Q9Z2J6).
T5 sequence (whole entry): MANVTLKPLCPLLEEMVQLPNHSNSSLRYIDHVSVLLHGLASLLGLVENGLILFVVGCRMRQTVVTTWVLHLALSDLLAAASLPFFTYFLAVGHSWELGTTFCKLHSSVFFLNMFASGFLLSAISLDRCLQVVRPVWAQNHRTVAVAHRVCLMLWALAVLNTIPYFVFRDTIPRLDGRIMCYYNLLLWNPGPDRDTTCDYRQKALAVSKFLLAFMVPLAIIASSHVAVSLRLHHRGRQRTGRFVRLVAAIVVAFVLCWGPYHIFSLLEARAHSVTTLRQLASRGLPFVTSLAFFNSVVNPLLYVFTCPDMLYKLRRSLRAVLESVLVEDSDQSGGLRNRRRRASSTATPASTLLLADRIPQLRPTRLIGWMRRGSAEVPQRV
Briefly: Antagonist activity at mouse CRTH2 receptor assessed as inhibition of calcium flux by cell-based FLIPR assay. The format is functional.

The species entered for the next test is Homo sapiens. Briefly: Selectivity factor, ratio of IC50 for recombinant human prostanoid DP1 receptor to IC50 for recombinant human CRTH2 receptor. In outline:
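hDP₁ IC₅₀ came from competitive [³H]PGD₂ binding on CHO cells stably overexpressing recombinant hDP₁. hCRTh2 IC₅₀ came from [³H]PGD₂ (2.5 nM) displacement on membranes of HEK-293 cells stably expressing hCRTh2, incubated 90 min at room temperature, filtered and counted. f_Sel = IC₅₀(hDP₁)/IC₅₀(hCRTh2).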

The term pIC50 denotes −log10 of the IC50, conventionally taken in molar units. For the molecule `O=C(O)Cn1c2c(c3ccccc31)CN(C(=O)C1CCCCC1)CC2`, the pIC50 is below 4.60 in test [1], below 4.60 at Thromboxane A2 receptor, below 4.60 in test [2] and below 5.00 in test [3]. Further, the inhibition result in test [4] is “Active”.

As for `O=C(O)Cn1c2c(c3ccccc31)CN(C(=O)c1cccc(Cl)c1)CC2`, the pIC50 is below 4.60 in test [1], below 4.60 on Thromboxane A2 receptor, below 4.60 in test [2] and below 5.00 in test [3]. Also, the Ratio IC50 in the test listed under Homo sapiens is above 1000. Also, the inhibition entry in test [4] is “Active”.

For the molecule `O=C(O)Cn1c2c(c3cc(F)ccc31)CN(C(=O)CCc1cccc3ccccc13)CC2`, the pIC50 in test [1] is below 4.60; at Thromboxane A2 receptor, below 4.60; in test [2], below 4.60; in test [3], below 5.00. In addition, in the test listed under Homo sapiens, the Ratio IC50 is above 1000. Moreover, in test [4], the inhibition entry was “Active”.

As to `Cc1ccc2c(c1)c1c(n2CC(=O)O)CCN(C(=O)c2cccc3ccccc23)C1`, the pIC50 was below 4.60 in test [1], below 4.60 at Thromboxane A2 receptor, below 4.60 in test [2] and below 5.00 in test [3]. The Ratio IC50 in the test listed under Homo sapiens was 540. Besides, the inhibition result in test [4] was “Active”.

Consider `CCc1ccc(-c2ccc(C(=O)N3CCc4c(c5cccc(Cl)c5n4CC(=O)O)C3)cc2)cc1`, for which the pIC50 is below 4.60 in test [1], below 4.60 at Thromboxane A2 receptor, below 4.60 in test [2] and below 5.00 in test [3]. Also, the Ratio IC50 in the test listed under Homo sapiens was found to be 5.2. The inhibition result in test [4] is “Active”.

Take `CCc1ccc(-c2ccc(C(=O)N3CCc4c(c5ccccc5n4CC(=O)O)C3)cc2)cc1`: the pIC50 in test [1] is below 4.60; on Thromboxane A2 receptor, below 4.60; in test [2], below 4.60; in test [3], below 5.00. In the test filed under Homo sapiens, the Ratio IC50 is 195. The inhibition entry in test [4] was “Active”.

Consider `O=C(O)Cn1c2c(c3cc(F)ccc31)CN(C(=O)Cc1cccc3ccccc13)CC2`, for which the pIC50 in test [1] was below 4.60; on Thromboxane A2 receptor it was below 4.60; in test [2], below 4.60; in test [3] it was below 5.00. Moreover, the Ratio IC50 in the test listed under Homo sapiens is above 2500. Also, in test [4], the inhibition entry was “Active”.

Regarding `O=C(O)Cn1c2c(c3cc(C(F)(F)F)ccc31)CN(C(=O)c1cccc3ccccc13)CC2`, the pIC50 is below 4.60 in test [1], below 4.60 on Thromboxane A2 receptor, below 4.60 in test [2] and below 5.00 in test [3]. Further, in the test filed under Homo sapiens, the Ratio IC50 stood at 200. Also, the inhibition result in test [4] is “Active”.

For the molecule `O=C(O)Cn1c2c(c3cc(F)cc(Cl)c31)CN(C(=O)c1cccc(Cl)c1)CC2`, the pIC50 in test [1] was below 4.60; on Thromboxane A2 receptor, below 4.60; in test [2], below 4.60; in test [3], below 5.00. Moreover, the Ratio IC50 in the test listed under Homo sapiens amounted to 22. The inhibition entry in test [4] was “Active”.

Regarding `COc1ccc2c(c1)c1c(n2CC(=O)O)CCN(C(=O)c2ccccc2)C1`, the pIC50 in test [1] was below 4.60; on Thromboxane A2 receptor, below 4.60; in test [2] it was below 4.60; in test [3], below 5.00. The inhibition entry in test [4] was “Active”.

Consider `O=C(O)Cn1c2c(c3cc(F)ccc31)CN(C(=O)Cc1c[nH]c3ccccc13)CC2`, for which the pIC50 in test [1] was below 4.60; on Thromboxane A2 receptor, below 4.60; in test [2] it was below 4.60; in test [3], below 5.00. For the same molecule, the Ratio IC50 in the test filed under Homo sapiens is above 2000. Besides, the inhibition result in test [4] is “Active”.

For `O=C(O)Cn1c2c(c3cc(Cl)ccc31)CN(C(=O)c1cccc3ccccc13)CC2`, the pIC50 is below 4.60 in test [1], below 4.60 on Thromboxane A2 receptor, below 4.60 in test [2] and below 5.00 in test [3]. Further, the Ratio IC50 in the test listed under Homo sapiens was 230. Moreover, the inhibition result in test [4] was “Active”.

Consider `O=C(O)Cn1c2c(c3ccccc31)CN(C(=O)c1ccccc1)CC2`, for which the negative logarithm of the IC50 (pIC50) in test [1] is below 4.60; in test [2], below 4.60; in test [3] it was below 5.00. Further, the Ratio IC50 in the test filed under Homo sapiens is above 580. For the same molecule, in test [4], the inhibition entry is “Active”.

For the molecule `CC(C)c1ccc2c(c1)c1c(n2CC(=O)O)CCN(C(=O)c2ccccc2)C1`, the pIC50 was below 4.60 in test [1], below 4.60 on Thromboxane A2 receptor, below 4.60 in test [2] and below 5.00 in test [3]. Also, the inhibition result in test [4] was “Active”.

`O=C(O)Cn1c2c(c3cc(C(F)(F)F)ccc31)CN(C(=O)c1ccccc1)CC2`: the pIC50 is below 4.60 in test [1], below 4.60 on Thromboxane A2 receptor, below 4.60 in test [2] and below 5.00 in test [3]. The Ratio IC50 in the test listed under Homo sapiens is above 1100. In addition, the inhibition result in test [4] is “Active”.

On to `O=C(O)Cn1c2c(c3cc(F)ccc31)CN(C(=O)c1cccc3ccccc13)CC2` [SETIPIPRANT], for which the pIC50 is below 4.60 in test [1], below 4.60 at Thromboxane A2 receptor, below 4.60 in test [2] and below 5.00 in test [3]. Further, the Ratio IC50 in the test listed under Homo sapiens is 215.

As to `O=C(O)Cn1c2c(c3cc(F)ccc31)CN(C(=O)c1cccc(Cl)c1)CC2`, the pIC50 in test [1] was below 4.60; at Thromboxane A2 receptor, below 4.60; in test [2], below 4.60; in test [3] it was below 5.00. For the same molecule, the Ratio IC50 in the test filed under Homo sapiens is above 1100.

As to `O=C(O)Cn1c2c(c3cc(F)ccc31)CN(C(=O)c1cccs1)CC2`, the pIC50 in test [1] was below 4.60; on Thromboxane A2 receptor, below 4.60; in test [2] it was below 4.60; in test [3], below 5.00. Further, the Ratio IC50 in the test listed under Homo sapiens was above 2500. Besides, the inhibition result in test [4] is “Active”.

In the case of `O=C(O)Cn1c2c(c3cc(F)cc(Cl)c31)CN(C(=O)c1cccc3ccccc13)CC2`, the pIC50 in test [1] is below 4.60; at Thromboxane A2 receptor it was below 4.60; in test [2], below 4.60; in test [3], below 5.00. In the test listed under Homo sapiens, the Ratio IC50 was 4.1. The inhibition entry in test [4] was “Active”.

Take `O=C(O)Cn1c2c(c3ccccc31)CN(C(=O)c1cccc3ccccc13)CC2`: the pIC50 is below 4.60 in test [1], below 4.60 at Thromboxane A2 receptor, below 4.60 in test [2] and below 5.00 in test [3]. In addition, in the test filed under Homo sapiens, the Ratio IC50 amounted to 87.
